Some results are limits rather than exact numbers.

One experiment concerns the target T1, fMet-Leu-Phe receptor (Homo sapiens, UniProt P21462).
T1 sequence (P21462 whole entry): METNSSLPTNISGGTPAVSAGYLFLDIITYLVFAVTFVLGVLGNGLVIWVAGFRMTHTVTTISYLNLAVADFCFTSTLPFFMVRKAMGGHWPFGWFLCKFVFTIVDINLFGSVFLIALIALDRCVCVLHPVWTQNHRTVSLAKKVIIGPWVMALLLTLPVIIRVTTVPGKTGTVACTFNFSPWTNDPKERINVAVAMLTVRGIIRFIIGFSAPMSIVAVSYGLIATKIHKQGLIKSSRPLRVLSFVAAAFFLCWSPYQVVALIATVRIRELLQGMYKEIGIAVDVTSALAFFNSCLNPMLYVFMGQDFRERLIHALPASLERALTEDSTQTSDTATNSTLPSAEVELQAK
Kind of experiment: Inhibitory activity against human formylpeptide receptor (FPR) of human leukemia HL-60 cells. It is filed as cell-based. The method in brief:
(§1)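 HL-60 cells differentiated 48 h with 0.2 mM dibutyryl cAMP, washed, then treated with 5 μM cytochalasin B (5–10 min, 37 °C). Stimulated 10 min with 30 nM f-MLF. N-acetyl-β-D-glucosaminidase release read at 410 nm on p-nitrophenyl substrate after spontaneous-release subtraction. Duplicate wells; IC20/IC50 as mean ± SD of independent experiments.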

The target in experiment [1] is T2, fMet-Leu-Phe receptor (Homo sapiens) (UniProt P21462).
T2 sequence (whole entry): T1 sequence (P21462 whole entry)
Kind of experiment: Inhibitory activity against Human formylpeptide receptor (FPR) of human leukemia HL-60 cells. It is filed as cell-based. In a few lines:
as §1

The IC50 is the concentration that gives 50% inhibition. A low value points to inhibition by little substance. What is called IC20 is the concentration needed for an effect of 20%. At fMet-Leu-Phe receptor (hl-60), `C/C=C/C[C@@H](C)[C@@H](O)C1NC(=O)[C@H](C(C)C)N(C)C(=O)[C@H](CC(C)C)N(C)C(=O)[C@H](CC(C)C)N(C)C(=O)[C@@H](C)NC(=O)[C@H](C)NC(=O)[C@@H](CC(C)C)N(C)C(=O)[C@@H](C(C)C)NC(=O)[C@@H](CC(C)C)N(C)C(=O)CN(C)C(=O)[C@H](CC)NC1=O` (stereo partly specified) displayed a half-maximal inhibitory concentration (IC50) of 6.45 µM. The molecule further gave an IC20 in experiment [1] of 1.9 µM. On to `C/C=C/C[C@@H](C)[C@@H](O)[C@H]1C(=O)N[C@@H]([C@@H](C)O)C(=O)N(C)CC(=O)N[C@@H](CC(C)C)C(=O)N[C@@H](CC(C)C)C(=O)N(C)[C@@H](CC(C)C)C(=O)N[C@@H](C)C(=O)N[C@](O)(C(C)C)C(=O)N(C)[C@@H](CC(C)C)C(=O)N[C@@H](CC(C)C)C(=O)N(C)[C@@H](C(C)C)C(=O)N1C`, for which the IC50 against fMet-Leu-Phe receptor was 0.56 µM. `C/C=C/C[C@@H](C)[C@@H](O)[C@H]1C(=O)N[C@@H](CC)C(=O)N(C)CC(=O)N(C)[C@@H](CC(C)C)C(=O)N[C@@H](C(C)C)C(=O)N(C)[C@@H](CC(C)C)C(=O)N[C@@H](C)C(=O)N[C@H](C)C(=O)N(C)[C@@H](CC(C)C)C(=O)N(C)[C@@H](CC(C)C)C(=O)N(C)[C@@H](C)C(=O)N1C` gave an IC50 against fMet-Leu-Phe receptor of 2.52 µM. As for `C/C=C/C[C@@H](C)[C@@H](O)C1NC(=O)[C@H](C(C)C)N(C)C(=O)[C@H](CC(C)C)N(C)C(=O)[C@H](CC(C)C)N(C)C(=O)[C@@H](C)NC(=O)[C@H](C)NC(=O)[C@@H](CC(C)C)N(C)C(=O)[C@@H](C(C)C)NC(=O)[C@@H](CC(C)C)N(C)C(=O)CN(C)C(=O)[C@H]([C@@H](C)O)NC1=O` (stereo partly specified), the IC50 on fMet-Leu-Phe receptor (hl-60) was found to be 5.5 µM. In addition, the IC20 in experiment [1] was found to be 1.5 µM. `C/C=C/C[C@@H](C)[C@@H](O)[C@H]1C(=O)N[C@@H]([C@@H](C)O)C(=O)N(C)CC(=O)N(C)[C@@H](CC(C)C)C(=O)N[C@@H](CC(C)C)C(=O)N(C)[C@@H](CC(C)C)C(=O)N[C@@H](C)C(=O)N[C@](O)(C(C)C)C(=O)N(C)[C@@H](CC(C)C)C(=O)N[C@@H](CC(C)C)C(=O)N(C)[C@@H](C(C)C)C(=O)N1C` had an IC50 against fMet-Leu-Phe receptor of 0.57 µM. `C/C=C/C[C@@H](C)[C@@H](O)C1NC(=O)[C@H](C(C)C)N(C)C(=O)[C@H](CC(C)C)N(C)C(=O)[C@H](CC(C)C)N(C)C(=O)[C@@H](C)NC(=O)[C@H](C)NC(=O)[C@@H](CC(C)C)N(C)C(=O)[C@@H](C(C)C)NC(=O)[C@@H](CC(C)C)N(C)C(=O)CN(C)C(=O)[C@H](C(C)C)NC1=O` (stereo partly specified): on fMet-Leu-Phe receptor (hl-60), the IC50 was more than 10 µM. The same molecule gave an IC20 in experiment [1] of 2 µM. As to `C/C=C/C[C@@H](C)[C@@H](O)[C@H]1C(=O)N[C@@H](CC)C(=O)N(C)CC(=O)N(C)[C@@H](CC(C)C)C(=O)N[C@@H](C(C)C)C(=O)N(C)[C@@H](CC(C)C)C(=O)N[C@@H](C)C(=O)N[C@H](C)C(=O)N[C@@H](CC(C)C)C(=O)N(C)[C@@H](CC(C)C)C(=O)N(C)[C@@H](C(C)C)C(=O)N1C`, the IC50 on fMet-Leu-Phe receptor amounted to 3 µM.

With `C/C=C/C[C@@H](C)[C@@H](O)[C@H]1C(=O)N[C@@H](CC)C(=O)NCC(=O)N(C)[C@@H](CC(C)C)C(=O)N[C@@H](C(C)C)C(=O)N(C)[C@@H](CC(C)C)C(=O)N[C@@H](C)C(=O)N[C@H](CO)C(=O)N(C)[C@@H](CC(C)C)C(=O)N(C)[C@@H](CC(C)C)C(=O)N(C)[C@@H](C(C)C)C(=O)N1C`, the IC50 against fMet-Leu-Phe receptor was more than 5 µM.

Molecule `CC/C=C/C[C@@H](C)[C@@H](O)[C@H]1C(=O)N[C@@H]([C@@H](C)O)C(=O)N(C)CC(=O)N(C)[C@@H](CC(C)C)C(=O)N[C@@H](C(C)C)C(=O)N(C)[C@@H](CC(C)C)C(=O)N[C@@H](C)C(=O)N[C@H](C)C(=O)N(C)[C@@H](CC(C)C)C(=O)N(C)[C@@H](CC(C)C)C(=O)N(C)[C@@H](C(C)C)C(=O)N1C` yielded an IC50 against fMet-Leu-Phe receptor of more than 10 µM. In turn, `C/C=C/C[C@@H](C)[C@@H](O)[C@H]1C(=O)N[C@@H](CC)C(=O)N(C)CC(=O)N(C)[C@H](CC(C)C)C(=O)N[C@H](C(C)C)C(=O)N(C)[C@H](CC(C)C)C(=O)N[C@@H](C)C(=O)N[C@H](C)C(=O)N(C)[C@@H](CC(C)C)C(=O)N(C)[C@@H](CC(C)C)C(=O)N(C)[C@H]([C@H](C)CC)C(=O)N1C` displayed an IC50 at fMet-Leu-Phe receptor (hl-60) of 1.57 µM. Also, the IC20 in experiment [1] stood at 0.29 µM. As to `C/C=C/C[C@@H](C)[C@@H](O)[C@H]1C(=O)N[C@@H]([C@@H](C)O)C(=O)N(C)CC(=O)N(C)[C@@H](CC(C)C)C(=O)N[C@@H]([C@@H](C)CC)C(=O)N(C)[C@@H](CC(C)C)C(=O)N[C@@H](C)C(=O)N[C@H](C)C(=O)N(C)[C@@H](CC(C)C)C(=O)N(C)[C@@H](CC(C)C)C(=O)N(C)[C@@H](C(C)C)C(=O)N1C`, inhibition against fMet-Leu-Phe receptor was half-maximal at 2.3 µM (IC50). With `C/C=C/C[C@@H](C)[C@@H](O)[C@H]1C(=O)N[C@@H](CCC)C(=O)N(C)CC(=O)N(C)[C@@H](CC(C)C)C(=O)N[C@@H](C(C)C)C(=O)N(C)[C@@H](CC(C)C)C(=O)N[C@@H](C)C(=O)N[C@H](C)C(=O)N[C@@H](CC(C)C)C(=O)N(C)[C@@H](CC(C)C)C(=O)N(C)[C@@H](C(C)C)C(=O)N1C`, at fMet-Leu-Phe receptor, the IC50 is more than 10 µM. `C/C=C/C[C@@H](C)[C@@H](O)[C@H]1C(=O)N[C@@H](CC)C(=O)N(C)CC(=O)N[C@@H]([C@@H](C)CC)C(=O)N[C@@H](C(C)C)C(=O)N(C)[C@@H](CC(C)C)C(=O)N[C@@H](C)C(=O)N[C@H](C)C(=O)N(C)[C@@H](CC(C)C)C(=O)N(C)[C@@H](CC(C)C)C(=O)N(C)[C@@H](C(C)C)C(=O)N1C` registered an IC50 against fMet-Leu-Phe receptor (hl-60) of more than 5 µM. For `C/C=C/C[C@@H](C)[C@@H](O)[C@H]1C(=O)N[C@@H](CC)C(=O)N(C)CC(=O)N(C)[C@@H](CC(C)C)C(=O)N[C@@H](C(C)C)C(=O)N(C)[C@@H](CC(C)C)C(=O)N[C@@H](C)C(=O)N[C@H](C)C(=O)N(C)[C@@H](CC(C)C)C(=O)N[C@@H](CC(C)C)C(=O)N(C)[C@@H](C(C)C)C(=O)N1C`, the IC50 on fMet-Leu-Phe receptor turned out to be 9.2 µM. The molecule `CC/C=C/C[C@@H](C)[C@@H](O)[C@H]1C(=O)N[C@@H](CC)C(=O)N(C)CC(=O)N(C)[C@@H](C(C)C)C(=O)N[C@@H](C(C)C)C(=O)N(C)[C@@H](CC(C)C)C(=O)N[C@@H](C)C(=O)N[C@H](C)C(=O)N(C)[C@@H](CC(C)C)C(=O)N(C)[C@@H](CC(C)C)C(=O)N(C)[C@@H](C(C)C)C(=O)N1C` returned an IC50 against fMet-Leu-Phe receptor of more than 5 µM.

`C/C=C/C[C@@H](C)[C@@H](O)[C@H]1C(=O)N[C@@H](C(C)C)C(=O)N(C)CC(=O)N(C)[C@@H](CC(C)C)C(=O)N[C@@H](C(C)C)C(=O)N(C)[C@@H](CC(C)C)C(=O)N[C@@H](C)C(=O)N[C@H](C)C(=O)N(C)[C@@H](CC(C)C)C(=O)N[C@@H](CC(C)C)C(=O)N(C)[C@@H](C(C)C)C(=O)N1C` displayed an IC50 against fMet-Leu-Phe receptor of more than 3 µM. Take `CC(C)C[C@@H]1NC(=O)[C@H](CC(C)C)N(C)C(=O)[C@@](O)(C(C)C)NC(=O)[C@H](C)NC(=O)[C@H](CC(C)C)N(C)C(=O)[C@H](CC(C)C)NC(=O)[C@H](CC(C)C)N(C)C(=O)CN(C)C(=O)[C@H]([C@@H](C)O)NC(=O)[C@H]([C@H](O)[C@H](C)C/C=C/CO)N(C)C(=O)[C@H](C(C)C)N(C)C1=O`: on fMet-Leu-Phe receptor, the IC50 was determined as 1.48 µM.

For the origin of these results see ChEMBL document CHEMBL1135620, “Cyclosporins: structure-activity relationships for the inhibition of the human FPR1 formylpeptide receptor” (J Med Chem, 2002).
